A word on the IC50: it is the point on the concentration scale where inhibition reaches its midpoint. Read a high IC50 as lower potency. In general, solubility (kinetic) refers to the concentration staying in solution when a stock, usually in DMSO, is diluted into the medium. One may read the Papp A→B as how fast a substance crosses the layer from the apical side. The Papp B→A is how fast a substance crosses the layer from the basolateral side. The efflux ratio is a quotient of directional permeabilities that is used to spot active efflux.

Calls of active or inactive are those of the source. The rule behind the calls is not given here.

For series [1], the target named is Dipeptidyl peptidase 4 (Mus musculus, UniProt P28843). As to the kind of experiment: Inhibition of DPP4 in C57BL/6 mouse serum pre-incubated for 5 mins followed by Gly-Pro-7-AMC substrate addition by fluorescence based assay. Type of series: cell-free.
Chain of Dipeptidyl peptidase 4 (P28843 whole entry): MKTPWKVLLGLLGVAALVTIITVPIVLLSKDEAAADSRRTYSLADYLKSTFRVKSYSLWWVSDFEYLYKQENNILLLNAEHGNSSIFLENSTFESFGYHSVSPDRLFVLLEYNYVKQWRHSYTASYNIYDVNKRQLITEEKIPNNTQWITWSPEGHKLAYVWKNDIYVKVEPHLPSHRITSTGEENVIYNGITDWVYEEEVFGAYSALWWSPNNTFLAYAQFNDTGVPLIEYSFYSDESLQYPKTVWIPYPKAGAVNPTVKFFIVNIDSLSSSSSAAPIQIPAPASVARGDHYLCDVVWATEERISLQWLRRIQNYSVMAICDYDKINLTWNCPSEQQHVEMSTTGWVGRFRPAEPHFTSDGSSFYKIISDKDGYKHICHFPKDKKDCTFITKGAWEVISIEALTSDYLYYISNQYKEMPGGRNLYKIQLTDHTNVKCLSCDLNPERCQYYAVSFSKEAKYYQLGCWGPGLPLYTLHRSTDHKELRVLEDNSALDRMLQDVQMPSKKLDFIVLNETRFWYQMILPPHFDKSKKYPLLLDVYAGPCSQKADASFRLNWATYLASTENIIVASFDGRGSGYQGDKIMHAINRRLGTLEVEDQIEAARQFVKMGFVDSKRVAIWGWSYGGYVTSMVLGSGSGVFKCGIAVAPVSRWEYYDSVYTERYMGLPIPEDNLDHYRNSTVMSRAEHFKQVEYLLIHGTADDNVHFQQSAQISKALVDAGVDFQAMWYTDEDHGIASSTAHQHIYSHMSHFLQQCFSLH
Series [2] in a line: Solubility in pH 6.8 buffer by nephelometry. The series is classed as physicochemical.
Series [3] in a line: Solubility in pH 7.4 buffer by nephelometry. The series is classed as physicochemical.
The nature of series [4]: Solubility in pH 7.0 buffer by nephelometry. The series is classed as physicochemical.
Series [5] is described as follows: Apparent permeability from apical to basolateral side in human Caco2 cells at 20 uM incubated for […] by LC-MS/MS analysis. The series is classed as ADME, cell-based. To be noted: Caco-2. A general note: Passage across Caco-2 layers is used to estimate intestinal permeability.
Series [6] in a line: Apparent permeability from basolateral to apical side in human Caco2 cells at 20 uM incubated for […] by LC-MS/MS analysis. To be noted: Caco-2. The series is classed as ADME, cell-based.
Series [7] is described as follows: Efflux ratio in human Caco2 cells at 20 uM incubated for […] by LC-MS/MS analysis. Type of series: ADME, cell-based. The following applies: Caco-2.
Series [8] is described as follows: Stability in human intestinal S9 fractions assessed as phase I and phase II enzymes-mediated generation of systemic metabolites at 0.1 uM incubated at 37 degC for 10 mins by LC-MS/MS analysis. The series is classed as ADME, subcellular, Intestine, S9 fraction. To be noted: s9, 10 min.
The nature of series [9]: Stability in mouse intestinal S9 fractions assessed as phase I and phase II enzymes-mediated generation of systemic metabolites at 0.1 uM incubated at 37 degC for 10 mins by LC-MS/MS analysis. Type of series: ADME, subcellular, Intestine, S9 fraction. The following applies: s9, 10 min.
For series [10], the system named is Mus musculus. As to the kind of experiment: Inhibition of jejunum DPP4 in BALB/c mouse at 30 mg/kg, po after 8 hrs using Gly-Pro-7-AMC substrate by fluorescence based assay. The series is classed as functional, organism-based. An outline of the steps:
(§1)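 Mice were dosed orally at 30 mg/kg and intestinal DPPIV activity was measured 8 h later in three intestinal segments. Activity is expressed relative to a vehicle control group, with n = 6 per group. Data are mean ± SEM, compared with control by Student's t-test.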

For series [11], the system named is Mus musculus. In words: Inhibition of ileum DPP4 in BALB/c mouse at 30 mg/kg, po after 8 hrs using Gly-Pro-7-AMC substrate by fluorescence based assay. Type of series: functional, organism-based. An outline of the steps: as §1
Series [12] relates to Mus musculus. In words: Inhibition of colon DPP4 in BALB/c mouse at 30 mg/kg, po after 8 hrs using Gly-Pro-7-AMC substrate by fluorescence based assay. Type of series: functional, organism-based. In a few lines: as §1
The nature of series [13]: Selectivity index, ratio of IC50 for recombinant human DPP8 to IC50 for inhibition of DPP4 in C57BL/6 mouse serum.
The nature of series [14]: Selectivity index, ratio of IC50 for recombinant human DPP9 to IC50 for inhibition of DPP4 in C57BL/6 mouse serum.
The test system of series [15] is HepG2. As to the kind of experiment: Cytotoxicity in human HepG2 cells assessed as reduction in cell viability up to 200 uM incubated for 24 hrs by MTT assay. Type of series: cell-based. To be noted: hepg2, 24 h.
For series [16], the system named is HEK293. As to the kind of experiment: Cytotoxicity in HEK293 cells assessed as reduction in cell viability up to 200 uM incubated for 24 hrs by MTT assay. The following applies: human, hek293, 24 h. Type of series: cell-based. Background: Tetrazolium assays rely on reduction of a dye to a coloured formazan, in cell work by metabolically active cells.
Series [17] relates to Hepatocyte. As to the kind of experiment: Cytotoxicity in mouse primary hepatocytes assessed as reduction in cell viability up to 200 uM incubated for 24 hrs by MTT assay. Type of series: cell-based.
Series [18] in a line: Toxicity in ICR mouse assessed as mouse survival at 1000 mg/kg, po administered as single dose after 4 days. To be noted: in vivo, 96 h.
The nature of series [19]: Toxicity in ICR mouse assessed as effect on body weight at 1000 mg/kg, po administered as single dose after 4 days. To be noted: in vivo, 96 h.
A short description of series [20]: Toxicity in ICR mouse assessed as effect on clinical parameters at 1000 mg/kg, po administered as single dose after 4 days. To be noted: in vivo, 96 h.
Series [21] is described as follows: Toxicity in ICR mouse assessed as effect on behavioral parameters at 1000 mg/kg, po administered as single dose after 4 days. The following applies: in vivo, 96 h.

The compound `C[N+](C)(C)CCNC(=O)CCCCCCCCCCCOc1ccc2nc(C3(NC(=O)C[C@H](N)Cc4cc(F)c(F)cc4F)CCS(=O)(=O)CC3)sc2c1` registered an IC50 in series [1] of 116 nM.
For `N[C@@H](CC(=O)NC1(c2nc3ccc(OCC(=O)NCCS(=O)(=O)O)cc3s2)CCS(=O)(=O)CC1)Cc1cc(F)c(F)cc1F.O=C(O)C(F)(F)F`, in series [1], half-maximal inhibition (IC50) required 1.1 nM. Also, the kinetic solubility in series [2], in series [3] and in series [4] was more than 50 µM throughout. Also, the apparent permeability from apical to basolateral (Papp A→B) at […], 20 µM in series [5] was 0.04 ×10⁻⁶ cm/s. In addition, the Papp B→A at […], 20 µM in series [6] was 0.01 ×10⁻⁶ cm/s. Further, the efflux ratio at […], 20 µM in [7] turned out to be 0.3. The Stability result in [8] and in [9] was “Stable” each time. Also, the inhibition entry in [10], in series [11] and in [12] was “Active” in each case. Further, the Ratio IC50 in series [13] and in series [14] was more than 2000 in each case. For the same compound, the Activity result in series [15], in series [16], in [17], in [18], in series [19] and in [20] was “Non-Toxic” throughout. In series [21], the Activity entry is given as “Non-Toxic”.
As for `C[N+](C)(C)CCNC(=O)COc1ccc2nc(C3(NC(=O)C[C@H](N)Cc4cc(F)c(F)cc4F)CCS(=O)(=O)CC3)sc2c1.O=C(O)C(F)(F)F.O=C([O-])C(F)(F)F`, it took 1.4 nM to reach half-maximal inhibition in series [1] (IC50). The kinetic solubility in series [2], in series [3] and in series [4] was more than 50 µM throughout. Moreover, the Papp A→B at […], 20 µM in series [5] worked out at 0.02 ×10⁻⁶ cm/s. Besides, in series [6], the basolateral-to-apical permeability (Papp B→A) at […], 20 µM was determined as 0.004 ×10⁻⁶ cm/s. Besides, the efflux ratio at […], 20 µM in series [7] stood at 0.2. In addition, the Stability result in series [8] and in series [9] was “Stable” each time. Besides, the inhibition entry in series [10], in series [11] and in series [12] was “Active” throughout.
For the compound `C[C@]12CC[C@H]3[C@@H](CCC4=CC(=O)CC[C@@]43C)[C@@H]1CC[C@@H]2O` [TESTOSTERONE], the Stability result in [8] and in series [9] was “Unstable” in each case.
For `N[C@@H](CC(=O)NC1(c2nc3ccc(OCCCCCC(=O)NCCS(=O)(=O)O)cc3s2)CCS(=O)(=O)CC1)Cc1cc(F)c(F)cc1F.O=C(O)C(F)(F)F`, in series [1], the IC50 stood at 2 nM. The solubility (kinetic) in series [2] is 20 to 50 µM; in series [3], more than 50 µM; in series [4] it was more than 50 µM. In [5], the Papp A→B at […], 20 µM worked out at 0.002 ×10⁻⁶ cm/s. Besides, the Papp B→A at […], 20 µM in series [6] stood at 0.59 ×10⁻⁶ cm/s. In addition, the efflux ratio at […], 20 µM in series [7] was 295.
As for `N[C@@H](CC(=O)NC1(c2nc3ccc(OCC(=O)NC[C@H](O)[C@@H](O)[C@@H](O)[C@H](O)CO)cc3s2)CCS(=O)(=O)CC1)Cc1cc(F)c(F)cc1F.O=C(O)C(F)(F)F`, in series [1], it took 2.2 nM to reach half-maximal inhibition (IC50). The solubility (kinetic) in series [2], in series [3] and in [4] was more than 50 µM in each case. For the same compound, in series [5], the Papp A→B at […], 20 µM turned out to be 0.02 ×10⁻⁶ cm/s. In series [6], the apparent permeability from basolateral to apical (Papp B→A) at […], 20 µM came out at 0.001 ×10⁻⁶ cm/s. The efflux ratio at […], 20 µM in series [7] amounted to 0.05.
In turn, `N[C@@H](CC(=O)NC1(c2nc3ccc(OCCCCCCCCCCCC(=O)NC[C@H](O)[C@@H](O)[C@@H](O)[C@H](O)CO)cc3s2)CCS(=O)(=O)CC1)Cc1cc(F)c(F)cc1F` registered an IC50 in [1] of 168 nM.
As to `N[C@@H](CC(=O)NC1(c2nc3ccc(OCCCCCC(=O)NC[C@H](O)[C@@H](O)[C@@H](O)[C@H](O)CO)cc3s2)CCS(=O)(=O)CC1)Cc1cc(F)c(F)cc1F.O=C(O)C(F)(F)F`, in series [1], inhibition was half-maximal at 3.5 nM (IC50). Also, the kinetic solubility was more than 50 µM in [2], 20 to 50 µM in [3] and 20 to 50 µM in series [4]. Besides, the apical-to-basolateral permeability (Papp A→B) at […], 20 µM in [5] came out at 0.02 ×10⁻⁶ cm/s. In [6], the basolateral-to-apical permeability (Papp B→A) at […], 20 µM turned out to be 0.27 ×10⁻⁶ cm/s. In addition, the efflux ratio at […], 20 µM in series [7] was found to be 13.
As to `N[C@@H](CC(=O)N1CCn2c(nnc2C(F)(F)F)C1)Cc1cc(F)c(F)cc1F` [SITAGLIPTIN], in series [5], the Papp A→B at […], 20 µM amounted to 0.25 ×10⁻⁶ cm/s. The Papp B→A at […], 20 µM in series [6] turned out to be 12.2 ×10⁻⁶ cm/s. Moreover, the inhibition entry in series [10], in series [11] and in series [12] was “Active” each time.
Turning to `N[C@@H](CC(=O)NC1(c2nc3ccc(OCCCCCCCCCCCC(=O)NCCS(=O)(=O)O)cc3s2)CCS(=O)(=O)CC1)Cc1cc(F)c(F)cc1F`, the 50% inhibitory concentration (IC50) in [1] is 81.8 nM.
Compound `C[N+](C)(C)CCNC(=O)CCCCCOc1ccc2nc(C3(NC(=O)C[C@H](N)Cc4cc(F)c(F)cc4F)CCS(=O)(=O)CC3)sc2c1.O=C(O)C(F)(F)F.O=C([O-])C(F)(F)F` registered an IC50 in [1] of 3 nM. The solubility (kinetic) in series [2], in series [3] and in [4] was more than 50 µM throughout. Moreover, the Papp A→B at […], 20 µM in [5] worked out at 0.02 ×10⁻⁶ cm/s. Moreover, the Papp B→A at […], 20 µM in series [6] amounted to 0.11 ×10⁻⁶ cm/s. In series [7], the efflux ratio at […], 20 µM was determined as 6.
Take `O=c1ccc2ccc(O)cc2o1` [UMBELLIFERONE]: the Stability result in series [8] and in series [9] was “Unstable” in each case.

For the origin of these results see ChEMBL document CHEMBL4334524, “Discovery of Highly Polar β-Homophenylalanine Derivatives as Nonsystemic Intestine-Targeted Dipeptidyl Peptidase IV Inhibitors” (J Med Chem, 2019).
